Active and inactive are the calls of the source. The calls are words filed in the database; no cut-off is given here.
Key:
EKVX = assay: Antiproliferative activity against human EKVX cells assessed as cell growth at 10 uM; format: functional; conditions: read-out: Activity
Outline: (§1)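 NCI 60 cell line panel, single-dose screen (10^-5 M) run by the developmental therapeutics program protocol. Results are given as growth percent of treated cells relative to untreated control cells for each line.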

786-0 = assay: Antiproliferative activity against human 786-0 cells assessed as cell growth at 10 uM; format: functional; conditions: read-out: Activity; outline: as §1
SR = assay: Antiproliferative activity against human SR cells assessed as cell growth at 10 uM; format: functional; conditions: read-out: Activity
Outline: (§2)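 NCI 60 cell line panel, single dose (10^-5 M), run per the Developmental Therapeutics Program protocol (one dose mean graph). Each result is the growth percentage of treated cells relative to untreated control cells.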

SNB-19 = assay: Antiproliferative activity against human SNB19 cells assessed as cell growth at 10 uM; format: functional; conditions: read-out: Activity; outline: as §1
K562 = assay: Antiproliferative activity against human K562 cells assessed as cell growth at 10 uM; format: functional; conditions: read-out: Activity; outline: as §1
[1] = Cytotoxicity against human H1299 cells at 1 uM after 48 hrs by MTT assay; format: functional; conditions: NCI-H1299, 48 h
Outline: (§3)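 H1299 non-small cell lung cancer cells were grown in RPMI 1640 with 10% FBS, penicillin and streptomycin at 37 °C under 5% CO2. About 2 × 10³ cells per well were seeded and left 24 h. Compounds were dissolved fresh in DMSO, diluted into complete medium and applied for 48 h. MTT was then added for 4 h at 37 °C, followed by lysis buffer (20% SDS, 50% DMF) for 16 h, and absorbance was read at 550 nm.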

NCI-H322M = assay: Antiproliferative activity against human NCI-H322M cells assessed as cell growth at 10 uM; format: functional; conditions: read-out: Activity; outline: as §1
[2] = Antiproliferative activity against human Hs 578T cells assessed as cell growth at 10 uM; format: functional; conditions: read-out: Activity; outline: as §1
NCI-H23 = assay: Antiproliferative activity against human NCI-H23 cells assessed as cell growth at 10 uM; format: functional; conditions: read-out: Activity; outline: as §1
NCI-H226 = assay: Antiproliferative activity against human NCI-H226 cells assessed as cell growth at 10 uM; format: functional; conditions: read-out: Activity; outline: as §1
COLO 205 = assay: Antiproliferative activity against human COLO205 cells assessed as cell growth at 10 uM; format: functional; conditions: read-out: Activity; outline: as §1
UACC-257 = assay: Antiproliferative activity against human UACC257 cells assessed as cell growth at 10 uM; format: functional; conditions: read-out: Activity; outline: as §2
A549 = assay: Antiproliferative activity against human A549 cells assessed as cell growth at 10 uM; format: functional; conditions: read-out: Activity; outline: as §1
DU-145 = assay: Antiproliferative activity against human DU145 cells assessed as cell growth at 10 uM; format: functional; conditions: read-out: Activity; outline: as §1
NCI-H460 = assay: Antiproliferative activity against human NCI-H460 cells assessed as cell growth at 10 uM; format: functional; conditions: read-out: Activity; outline: as §1
OVCAR-3 = assay: Antiproliferative activity against human OVCAR-3 cells assessed as cell growth at 10 uM; format: functional; conditions: read-out: Activity; outline: as §1
A498 = assay: Antiproliferative activity against human A498 cells assessed as cell growth at 10 uM; format: functional; conditions: read-out: Activity; outline: as §1
M14 = assay: Antiproliferative activity against human M14 cells assessed as cell growth at 10 uM; format: functional; conditions: read-out: Activity; outline: as §1
TK-10 = assay: Antiproliferative activity against human TK10 cells assessed as cell growth at 10 uM; format: functional; conditions: read-out: Activity; outline: as §2
HT-29 = assay: Antiproliferative activity against human HT-29 cells assessed as cell growth at 10 uM; format: functional; conditions: read-out: Activity; outline: as §1
OVCAR-5 = assay: Antiproliferative activity against human OVCAR5 cells assessed as cell growth at 10 uM; format: functional; conditions: read-out: Activity; outline: as §1
SN12C = assay: Antiproliferative activity against human SN12C cells assessed as cell growth at 10 uM; format: functional; conditions: read-out: Activity; outline: as §1
[3] = molecular target: Telomerase reverse transcriptase (Homo sapiens) (UniProt O14746); assay: Inhibition of TERT in human H1299 cells assessed as residual transcriptional activity at 100 uM after 24 hrs by SEAP reporter gene assay; values are per cent of control
HL-60(TB) = assay: Antiproliferative activity against human HL-60(TB) cells assessed as cell growth at 10 uM; format: functional; conditions: read-out: Activity
Outline: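 NCI Developmental Therapeutics Program 60-cell-line one-dose screen at 10^-5 M. Readout is growth percentage of treated cells relative to untreated control cells.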

SK-MEL-2 = assay: Antiproliferative activity against human SK-MEL-2 cells assessed as cell growth at 10 uM; format: functional; conditions: read-out: Activity; outline: as §1
OVCAR-8 = assay: Antiproliferative activity against human OVCAR8 cells assessed as cell growth at 10 uM; format: functional; conditions: read-out: Activity; outline: as §1
HCC 2998 = assay: Antiproliferative activity against human HCC2998 cells assessed as cell growth at 10 uM; format: functional; conditions: read-out: Activity; outline: as §1
SK-OV-3 = assay: Antiproliferative activity against human SKOV3 cells assessed as cell growth at 10 uM; format: functional; conditions: read-out: Activity; outline: as §1
NCI/ADR-RES = assay: Antiproliferative activity against human NCI/ADR-RES cells assessed as cell growth at 10 uM; format: functional; conditions: read-out: Activity; outline: as §1
[4] = molecular target: Telomerase reverse transcriptase (Homo sapiens) (UniProt O14746); assay: Inhibition of TERT in human H1299 cells assessed as residual transcriptional activity at 1 uM after 24 hrs by SEAP reporter gene assay; values are per cent of control
MCF7 = assay: Antiproliferative activity against human MCF7 cells assessed as cell growth at 10 uM; format: functional; conditions: read-out: Activity; outline: as §1
Malme-3M = assay: Antiproliferative activity against human MALME-3M cells assessed as cell growth at 10 uM; format: functional; conditions: read-out: Activity; outline: as §1
U-251 = assay: Antiproliferative activity against human U251 cells assessed as cell growth at 10 uM; format: functional; conditions: read-out: Activity; outline: as §2
SK-MEL-5 = assay: Antiproliferative activity against human SK-MEL-5 cells assessed as cell growth at 10 uM; format: functional; conditions: read-out: Activity; outline: as §1
SF-295 = assay: Antiproliferative activity against human SF295 cells assessed as cell growth at 10 uM; format: functional; conditions: read-out: Activity; outline: as §1
SK-MEL-28 = assay: Antiproliferative activity against human SK-MEL-28 cells assessed as cell growth at 10 uM; format: functional; conditions: read-out: Activity; outline: as §1
[5] = Cytotoxicity against human H1299 cells at 100 uM after 48 hrs by MTT assay; format: functional; conditions: NCI-H1299, 48 h; outline: as §3
[6] = molecular target: Telomerase reverse transcriptase (Homo sapiens) (UniProt O14746); assay: Inhibition of telomerase in human H1299 cells up to 100 uM by TRAP assay; format: cell-based
Outline: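 PCR-based telomeric repeat amplification protocol (TRAP). The telomerase source was total lysate of H1299 lung cancer cells, with protein measured against BSA standards. Controls were extract without inhibitor and RNase A-treated extract.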

T47D = assay: Antiproliferative activity against human T47D cells assessed as cell growth at 10 uM; format: functional; conditions: read-out: Activity; outline: as §2
[7] = Cytotoxicity against human H1299 cells at 10 uM after 48 hrs by MTT assay; format: functional; conditions: NCI-H1299, 48 h; outline: as §3

Telomerase reverse transcriptase (Homo sapiens), sequence (O14746 whole entry): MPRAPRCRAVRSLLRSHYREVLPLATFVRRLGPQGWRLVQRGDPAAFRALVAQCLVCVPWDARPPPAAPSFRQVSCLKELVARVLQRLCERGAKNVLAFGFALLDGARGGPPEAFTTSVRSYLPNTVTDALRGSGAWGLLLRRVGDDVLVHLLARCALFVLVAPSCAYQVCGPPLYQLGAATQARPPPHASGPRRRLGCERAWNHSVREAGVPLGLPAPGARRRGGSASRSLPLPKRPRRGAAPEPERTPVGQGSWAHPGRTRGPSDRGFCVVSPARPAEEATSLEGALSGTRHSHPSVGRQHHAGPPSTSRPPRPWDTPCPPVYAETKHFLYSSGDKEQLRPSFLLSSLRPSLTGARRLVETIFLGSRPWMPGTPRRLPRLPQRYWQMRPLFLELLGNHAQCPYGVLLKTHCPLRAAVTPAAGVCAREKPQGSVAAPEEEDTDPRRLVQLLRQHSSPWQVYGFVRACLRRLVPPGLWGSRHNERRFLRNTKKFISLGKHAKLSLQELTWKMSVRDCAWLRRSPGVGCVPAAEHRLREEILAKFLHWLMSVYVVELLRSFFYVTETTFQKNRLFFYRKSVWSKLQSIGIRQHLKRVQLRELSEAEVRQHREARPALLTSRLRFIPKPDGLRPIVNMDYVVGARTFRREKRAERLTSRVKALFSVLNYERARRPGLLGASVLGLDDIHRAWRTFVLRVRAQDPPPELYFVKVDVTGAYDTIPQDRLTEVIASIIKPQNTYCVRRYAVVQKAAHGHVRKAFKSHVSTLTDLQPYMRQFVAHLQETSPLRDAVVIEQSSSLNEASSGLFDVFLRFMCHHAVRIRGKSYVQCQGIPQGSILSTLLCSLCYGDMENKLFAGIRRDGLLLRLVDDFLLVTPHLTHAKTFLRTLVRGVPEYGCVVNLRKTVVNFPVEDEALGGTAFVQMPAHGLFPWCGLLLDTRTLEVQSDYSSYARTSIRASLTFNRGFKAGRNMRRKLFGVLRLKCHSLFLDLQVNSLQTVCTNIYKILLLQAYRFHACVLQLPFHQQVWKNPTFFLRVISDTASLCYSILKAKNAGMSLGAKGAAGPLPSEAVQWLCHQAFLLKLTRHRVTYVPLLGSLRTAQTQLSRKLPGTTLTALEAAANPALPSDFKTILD

SMILES: O=C1c2ccccc2C(=O)c2c1ccc1nccnc21
- growth at 10 µM (EKVX): 82.6%
- growth at 10 µM (786-0): 28.4%
- growth at 10 µM (SR): 82.9%
- growth at 10 µM (SNB-19): 87.3%
- growth at 10 µM (K562): 37.2%
- viability at 1 µM [1]: 98%
- growth at 10 µM (NCI-H322M): 96.3%
- growth at 10 µM [2]: 76.8%
- growth at 10 µM (NCI-H23): 65.1%
- growth at 10 µM (NCI-H226): 86.7%
- growth at 10 µM (COLO 205): 71.6%
- growth at 10 µM (UACC-257): 91.1%
- growth at 10 µM (A549): 47.1%
- growth at 10 µM (DU-145): 93.3%
- growth at 10 µM (NCI-H460): 31.7%
- growth at 10 µM (OVCAR-3): 71.7%
- growth at 10 µM (A498): 98.8%
- growth at 10 µM (M14): 59.8%
- growth at 10 µM (TK-10): 127%
- growth at 10 µM (HT-29): 81.9%
- growth at 10 µM (OVCAR-5): 107%
- growth at 10 µM (SN12C): 64.7%
- residual activity [3]: 24%
- growth at 10 µM (HL-60(TB)): 102%
- growth at 10 µM (SK-MEL-2): 6.66%
- growth at 10 µM (OVCAR-8): 47.5%
- growth at 10 µM (HCC 2998): -7.15%
- growth at 10 µM (SK-OV-3): 78.2%
- growth at 10 µM (NCI/ADR-RES): 68%
- residual activity [4]: 105%
- growth at 10 µM (MCF7): 39.7%
- growth at 10 µM (Malme-3M): 181%
- growth at 10 µM (U-251): 63.5%
- growth at 10 µM (SK-MEL-5): 66.6%
- growth at 10 µM (SF-295): 80.8%
- growth at 10 µM (SK-MEL-28): 97.5%
- viability at 100 µM [5]: 6%
- inhibition [6]: inactive
- growth at 10 µM (T47D): 85.2%
- viability at 10 µM [7]: 13%

— ChEMBL document CHEMBL1152649, “Synthesis, cytotoxicity and human telomerase inhibition activities of a series of 1,2-heteroannelated anthraquinones and anthra[1,2-d]imidazole-6,11-dione homologues” (2009)
